We go through 23 compounds from ChEMBL document CHEMBL1157579, “Discovery of potent sulfonamide P4-capped ketoamide second generation inhibitors of hepatitis C virus NS3 serine protease with favorable pharmacokinetic profiles in preclinical species” (Bioorg Med Chem, 2010).

The AUC(0-t) is the area under the concentration-time curve up to a stated or last time point. By EC90 is commonly meant the concentration at which the effect reaches the 90% level. As usually defined, the pKi is the negative decadic logarithm of the Ki, by convention in mol/L.

Data set [1] can be described thus: AUC (0 to 6 hrs) in dog at 2 mg/kg, po. The format is ADME, organism-based, Canis lupus familiaris. Also noted: time < 6 hr, dose 2 mg/kg, route oral. Conditions: plasma.
Data set [2] deals with Hepatitis C virus. The data set is described as follows: Antiviral activity against Hepatitis C virus genotype 1 by replicon assay. The class given is functional, organism-based, Hepacivirus hominis. A general note: Replicon systems follow genome replication, usually without infectious particles.
The nature of data set [3]: Inhibition of HCV NS4A-tethered single chain NS3 serine protease assessed as Ac-DTEDVVP(Nva)- O-PAP substrate hydrolysis by spectrophotometric assay. Also noted: species or system Hepacivirus hominis. In short, it runs like this: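 Ki* reported for a single P1 diastereomer, within twofold at 95% confidence limit.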
Data set [4] is described as follows: AUC (0 to 6 hrs) in rat at 10 mg/kg, po. The format is ADME, organism-based. On the set-up: time < 6 hr, dose 10 mg/kg, route oral. Conditions: plasma.
Data set [5] can be described thus: Selectivity index, ratio of Ki for HNE to Ki for NS4A-tethered single chain NS3 serine protease. In short, it runs like this:
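Compounds tested against human neutrophil elastase as a counter-protease; selectivity expressed as HNE Ki divided by HCV NS3 protease Ki.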

Data set [6] in a line: AUC (0 to 6 hrs) in monkey at 10 mg/kg, po. On the set-up: time < 6 hr, dose 10 mg/kg, route oral. The class given is ADME, organism-based, Macaca mulatta. Conditions: rhesus monkey, plasma.
The nature of data set [7]: AUC (0 to 6 hrs) in dog at 3 mg/kg, po. The class given is ADME, organism-based, Canis lupus familiaris. On the set-up: time < 6 hr, dose 3 mg/kg, route oral. Conditions: plasma.

pKi: −log10 of the molar value.

Take `CCC[C@H](NC(=O)[C@@H]1[C@@H]2[C@H](CN1C(=O)[C@@H](NC(=O)NC1(CS(=O)(=O)N(CC)C3CC3)CCCCC1)C(C)(C)C)C2(C)C)C(=O)C(=O)NC1CC1`: the AUC(0-t) at 6 h in data set [1] is 7.9 µM·h; in data set [4] it was 1 µM·h. It took 65 nM to reach the 90% level in data set [2] (EC90). Besides, the pKi in data set [3] was 8.30. In addition, the Ratio Ki in data set [5] is 131.

For the compound `CCC[C@H](NC(=O)[C@@H]1[C@@H]2[C@H](CN1C(=O)[C@@H](NC(=O)NC1(CS(=O)(=O)N(C)CC3CC3)CCCCC1)C(C)(C)C)C2(C)C)C(=O)C(=O)NC1CC1`, the 90% effect level in data set [2] (EC90) was put at 135 nM. Besides, the pKi in data set [3] is 8.05.

For the compound `CN(C1CC1)S(=O)(=O)CC1(NC(=O)N[C@H](C(=O)N2C[C@H]3[C@@H]([C@H]2C(=O)N[C@@H](CC2CC2)C(=O)C(=O)NC2CC2)C3(C)C)C(C)(C)C)CCCCC1`, the AUC(0-t) at 6 h in data set [1] came out at 1.4 µM·h; in data set [4] it was 2.2 µM·h. Moreover, the EC90 in data set [2] turned out to be 60 nM. Moreover, the pKi in data set [3] is 7.82. Also, the Ratio Ki in data set [5] was 113.

For the compound `CCC[C@H](NC(=O)[C@@H]1[C@@H]2[C@H](CN1C(=O)[C@@H](NC(=O)NC1([C@H](C)S(=O)(=O)N(C)C)CCCCC1)C(C)(C)C)C2(C)C)C(=O)C(=O)NC1CC1`, the pKi in data set [3] was 7.66.

With `CCC[C@H](NC(=O)[C@@H]1[C@@H]2[C@H](CN1C(=O)[C@@H](NC(=O)NC1(CS(=O)(=O)N3CCOCC3)CCCCC1)C(C)(C)C)C2(C)C)C(=O)C(=O)NC1CC1`, the area under the curve AUC(0-t) at 6 h in data set [1] and in data set [4] was 0.3 µM·h throughout. The same compound displayed an EC90 in data set [2] of 45 nM. For the same compound, the pKi in data set [3] is 8.10. Moreover, in data set [5], the Ratio Ki stood at 135.

On to `CCC[C@H](NC(=O)[C@@H]1[C@@H]2[C@H](CN1C(=O)[C@@H](NC(=O)NC1(CS(=O)(=O)N(C)CC)CCCCC1)C(C)(C)C)C2(C)C)C(=O)C(=O)NC1CC1`, for which the AUC(0-t) at 6 h in data set [6] amounted to 0.1 µM·h; in data set [1] it was 0.5 µM·h; in data set [4] it was 1.5 µM·h. In data set [2], this compound yielded an EC90 of 65 nM. Further, in data set [3], the pKi is 8.05. Further, the Ratio Ki in data set [5] was found to be 64.

In turn, `CC(C)(C)[C@H](NC(=O)NC1(C(=O)OCc2ccccc2)CCCCC1)C(=O)N1C[C@H]2[C@@H]([C@H]1C(=O)NC(CC1CC1)C(=O)C(N)=O)C2(C)C` (stereo partly drawn) registered an exposure AUC(0-t) at 6 h in data set [6] of 0.05 µM·h. It took 20 nM to reach the 90% level in data set [2] (EC90). Besides, in data set [3], the pKi was 7.31. Moreover, in data set [5], the Ratio Ki turned out to be 55.

For the compound `CCC[C@H](NC(=O)[C@@H]1[C@@H]2[C@H](CN1C(=O)[C@@H](NC(=O)NC1(CS(=O)(=O)N3CCC3)CCCCC1)C(C)(C)C)C2(C)C)C(=O)C(=O)NC1CC1`, the AUC(0-t) at 6 h in data set [1] and in data set [4] was 0.8 µM·h in each case. Besides, in data set [2], it took 80 nM to reach the 90% level (EC90). Also, the pKi in data set [3] was 8.15.

Turning to `CCC[C@H](NC(=O)[C@@H]1[C@@H]2[C@H](CN1C(=O)[C@@H](NC(=O)NC1(CS(=O)(=O)N(C(C)C)C3CC3)CCCCC1)C(C)(C)C)C2(C)C)C(=O)C(=O)NC1CC1`, the AUC(0-t) at 6 h was 0.5 µM·h in data set [1] and 1.7 µM·h in data set [4]. In data set [2], this compound came in with an EC90 of 100 nM. In addition, in data set [3], the pKi is 8.22.

The compound `CCC[C@H](NC(=O)[C@@H]1[C@@H]2[C@H](CN1C(=O)[C@@H](NC(=O)NC1([C@@H]3CCN(C)S3(=O)=O)CCCCC1)C(C)(C)C)C2(C)C)C(=O)C(=O)NC1CC1` came in with an EC90 in data set [2] of 20 nM. In addition, the pKi in data set [3] is 8.40. The same compound came in with an AUC(0-t) at 6 h in data set [4] of 0.1 µM·h. In data set [5], the Ratio Ki is 340.

As for `CCC[C@H](NC(=O)[C@@H]1[C@@H]2[C@H](CN1C(=O)[C@@H](NC(=O)NC1(C3CCN(C4CC4)S3(=O)=O)CCCCC1)C(C)(C)C)C2(C)C)C(=O)C(=O)NC1CC1` (single isomer, unassigned), it took 20 nM to reach the 90% level in data set [2] (EC90). Besides, the pKi in data set [3] is 8.40. Also, the AUC(0-t) at 6 h in data set [4] was 0.1 µM·h. Besides, the Ratio Ki in data set [5] was 340.

For the compound `CCC[C@H](NC(=O)[C@@H]1[C@@H]2[C@H](CN1C(=O)[C@@H](NC(=O)NC1(CS(=O)(=O)NC)CCCCC1)C(C)(C)C)C2(C)C)C(=O)C(=O)NC1CC1`, the 90% effect level in data set [2] (EC90) was put at 300 nM. For the same compound, the pKi in data set [3] was 7.82. Further, the Ratio Ki in data set [5] is 58.

On to `CCC[C@H](NC(=O)[C@@H]1[C@@H]2[C@H](CN1C(=O)[C@@H](NC(=O)NC1(CS(=O)(=O)N(C)C3CCC3)CCCCC1)C(C)(C)C)C2(C)C)C(=O)C(=O)NC1CC1`, for which the figures for the AUC(0-t) at 6 h in data set [1] and in data set [4] were 0.2 µM·h and 0.3 µM·h, respectively. The compound further had an EC90 in data set [2] of 90 nM. Further, the pKi in data set [3] is 8.15.

Take `CCC[C@H](NC(=O)[C@@H]1[C@@H]2[C@H](CN1C(=O)[C@@H](NC(=O)NC1(CS(=O)(=O)N(C)C(C)(C)C)CCCCC1)C(C)(C)C)C2(C)C)C(=O)C(=O)NC1CC1`: the AUC(0-t) at 6 h in data set [1] is 0.2 µM·h; in data set [4], 0.6 µM·h. Further, the EC90 in data set [2] came out at 55 nM. In addition, in data set [3], the pKi was 8.10. In addition, in data set [5], the Ratio Ki was determined as 36.

On to `CCC[C@H](NC(=O)[C@@H]1[C@@H]2[C@H](CN1C(=O)[C@@H](NC(=O)NC1(CS(=O)(=O)N(C)C(C)C)CCCCC1)C(C)(C)C)C2(C)C)C(=O)C(=O)NC1CC1`, for which the AUC(0-t) at 6 h was 0.2 µM·h in data set [1] and 0.9 µM·h in data set [4]. Moreover, the EC90 in data set [2] turned out to be 70 nM. Besides, the pKi in data set [3] was 8.15. Further, the Ratio Ki in data set [5] was 97.

As to `CCC[C@H](NC(=O)[C@@H]1[C@@H]2[C@H](CN1C(=O)[C@@H](NC(=O)NC1(CS(=O)(=O)N(C)C)CCCCC1)C(C)(C)C)C2(C)C)C(=O)C(=O)NC1CC1`, the AUC(0-t) at 6 h in data set [6] stood at 0.1 µM·h; in data set [1], 6.1 µM·h; in data set [4], 0.6 µM·h. In data set [2], it took 55 nM to reach the 90% level (EC90). For the same compound, in data set [3], the negative-log Ki (pKi) is 8.22. Besides, the Ratio Ki in data set [5] is 82.

As for `CCC[C@H](NC(=O)[C@@H]1[C@@H]2[C@H](CN1C(=O)[C@@H](NC(=O)NC1(CS(=O)(=O)N(C)C(C)(C)CF)CCCCC1)C(C)(C)C)C2(C)C)C(=O)C(=O)NC1CC1`, the AUC(0-t) at 6 h in data set [1] came to 0.2 µM·h; in data set [4], 0.1 µM·h. For the same compound, the EC90 in data set [2] was 45 nM. Also, the pKi in data set [3] was 8.55.

`C#CCCC(NC(=O)[C@@H]1[C@@H]2[C@H](CN1C(=O)[C@@H](NC(=O)N[C@H](C(=O)C1CC1)C1CCCCC1)C(C)(C)C)C2(C)C)C(=O)C(=O)NC1CC1` (stereo partly drawn): the AUC(0-t) at 6 h in data set [1] stood at 0.1 µM·h. Moreover, the EC90 in data set [2] stood at 55 nM. Also, the pKi in data set [3] was 8.40. Also, the Ratio Ki in data set [5] is 20.

Turning to `CC(C)(C)NC(=O)N[C@H](C(=O)N1C[C@H]2[C@@H]([C@H]1C(=O)NC(CC1CCC1)C(=O)C(N)=O)C2(C)C)C(C)(C)C` (stereo partly drawn) [BOCEPREVIR], the results for the AUC(0-t) at 6 h in data set [6], in data set [4] and in data set [7] were 0.3 µM·h, 0.1 µM·h and 3.1 µM·h, respectively. For the same compound, in data set [3], the pKi was 7.85.

Consider `CCC[C@H](NC(=O)C1[C@@H]2[C@H](CN1C(=O)[C@@H](NC(=O)NC1([C@@H](C)S(=O)(=O)N(C)C)CCCCC1)C(C)(C)C)C2(C)C)C(=O)C(=O)NC1CC1` (stereo partly drawn), for which the area under the curve AUC(0-t) at 6 h in data set [1] is 0.1 µM·h; in data set [4], 0.6 µM·h. The EC90 in data set [2] was determined as 85 nM. In addition, the pKi in data set [3] was 8.70.

For `CCC[C@H](NC(=O)[C@@H]1[C@@H]2[C@H](CN1C(=O)[C@@H](NC(=O)NC1(CS(=O)(=O)N(C)C3CC3)CCCCC1)C(C)(C)C)C2(C)C)C(=O)C(=O)NC1CC1`, the AUC(0-t) at 6 h is 3.3 µM·h in data set [6], 6.9 µM·h in data set [1] and 1.8 µM·h in data set [4]. In data set [2], this compound showed an EC90 of 55 nM. Besides, the pKi in data set [3] is 8.10. The Ratio Ki in data set [5] is 82.

Consider `CN(C1CC1)S(=O)(=O)CC1(NC(=O)N[C@H](C(=O)N2CC3C([C@H]2C(=O)N[C@@H](CCC2CC2)C(=O)C(=O)NC2CC2)C3(C)C)C(C)(C)C)CCCCC1` (single isomer, unassigned), for which the AUC(0-t) at 6 h in data set [6] amounted to 5.4 µM·h; in data set [1], 4 µM·h; in data set [4] it was 0.9 µM·h. This compound displayed an EC90 in data set [2] of 75 nM. In data set [3], the pKi is 8.22. In addition, the Ratio Ki in data set [5] is 2480.

On to `CCCC[C@H](NC(=O)[C@@H]1[C@@H]2[C@H](CN1C(=O)[C@@H](NC(=O)NC1(CS(=O)(=O)N(C)C3CC3)CCCCC1)C(C)(C)C)C2(C)C)C(=O)C(=O)NC1CC1`, for which the EC90 in data set [2] was 105 nM. Moreover, the negative-log Ki (pKi) in data set [3] was 7.96. Further, in data set [5], the Ratio Ki came to 959.
